Compound activity from PubChem BioAssay.
Shown are actives, neighbours in structure and some others; about 1.5% of the full set was active somewhere.
CXCR6 inh – inhibitors of human CXCR6 receptor | CHO-K1 PathHunter CXCR6 beta-arrestin, luminescence | O00574 | 360,000 compounds, 0.36% hits | inhibition, % at 20 µM; in the data active = inhibition above about 34%, passing the limit was not always enough;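 note: antagonist mode with CXCL16 agonist at 10 nM final; 0% = 10 nM CXCL16 with DMSO and 100% = unstimulated wells without agonist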
Target sequence (O00574 whole entry, looked up): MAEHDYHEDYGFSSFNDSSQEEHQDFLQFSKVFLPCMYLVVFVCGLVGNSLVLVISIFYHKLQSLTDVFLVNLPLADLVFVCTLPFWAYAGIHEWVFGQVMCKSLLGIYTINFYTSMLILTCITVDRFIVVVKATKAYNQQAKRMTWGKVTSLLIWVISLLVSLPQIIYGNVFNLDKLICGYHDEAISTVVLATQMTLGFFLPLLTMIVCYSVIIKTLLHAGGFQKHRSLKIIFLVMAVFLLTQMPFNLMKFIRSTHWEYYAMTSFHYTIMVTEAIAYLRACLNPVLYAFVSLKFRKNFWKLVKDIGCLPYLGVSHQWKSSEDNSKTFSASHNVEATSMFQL
EBI2 antag – antagonists of human EBI2 receptor; EBI2 beta-arrestin recruitment, luminescence, 7a,25-OHC stimulated; inhibition, % at 5 µM; 360,000 compounds, 0.81% hits; in the data active = inhibition above about 38%;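 note: enzyme fragment complementation signal reports receptor beta-arrestin coupling in cells; 0% = agonist plus DMSO wells and 100% = wells without agonist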
CCR6 antagonist – CCR6 (human) receptor antagonism; inhibition, % at 20 µM; 340,000 compounds, 0.49% hits; CHO-K1 CCR6 PathHunter beta-arrestin, luminescence, CCL20-stimulated; P51684;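 active = compounds whose inhibition of the agonist-driven luminescence signal at 20 µM reaches about 50%, limit read from the data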;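 note: cells stimulated with CCL20 at 14 nM final; plate controls were DMSO with CCL20 for no effect and DMSO without agonist for full effect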
APJ antagonist – antagonists of human APJ apelin receptor; P35414; CHO-K1 APJ beta-arrestin complementation, luminescence; inhibition, % at 20 µM; 330,000 compounds, 0.32% hits;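 active = inhibition above about 40% at 20 µM, limit read from the data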;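 note: cells challenged with 10 nM apelin-13 agonist together with compound; plate controls were apelin-13 plus DMSO wells for no effect and DMSO wells lacking apelin-13 for full effect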
APJ agonist – agonists of human APJ apelin receptor; P35414; CHO-K1 APJ PathHunter beta-arrestin, luminescence; 0% DMSO wells, 100% apelin; activation, % at 20 µM; 330,000 compounds, 0.11% hits; AID 2520;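 active = activation more than six SD over the plate average, tested at 20 µM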;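 note: 0% = DMSO alone and 100% = apelin-13 at 10 nM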
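assay system = CHO-K1 APJ beta-arrestin complementation cell line | input = cell density 1000 per well | dosing = compound 20 µM once, DMSO 1% | timing = compound 90 min 25 °C, reagent 1 h | measured by = luminescence from split beta-galactosidase complementation, Galacton Star/Emerald II substrate | read-out basis = APJ agonist activity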
Starred values were filed as active, the others as inactive; nt = no result shown.

SMILES	CXCR6 inh	EBI2 antag	CCR6 antagonist	APJ antagonist	APJ agonist
CCOC(=O)CSC1=NC(=O)/C(=C/c2ccc(OC)cc2)S1	39	6	54*	-1	5
COc1ccc(N(CC(=O)NCc2ccc(F)cc2)C(=O)Cn2nnc(-c3ccc(C)o3)n2)cc1OC	4	6	15	19	-1
CCOC(=O)[C@]12CCC=C1N(Cc1ccc3c(c1)OCO3)C(=O)[C@H](CC(=O)NCC1CCCCC1)C2	4	7	nt	nt	nt
COc1ccc(-c2nnc3n2N=C(C)CS3)cc1	6	-11	6	-11	-2
N#C/C(=C\c1ccc(-c2cccc([N+](=O)[O-])c2)o1)C(=O)Nc1nc(-c2cccs2)cs1	30	4	84*	30	-7
CCCC(=O)NC1=C(Cl)C(=O)c2ccccc2C1=O	99*	-31	107*	nt	nt
O=C(C=Cc1ccccc1)CC(c1ccccc1)N1CCOCC1 (configuration not stated)	32	48*	44	nt	nt
CCOC(=O)Cc1csc(Nc2c(C)n(C)n(-c3ccccc3)c2=O)n1	9	-9	69*	11	1
COc1ccc(C(C(=O)NC(C)(C)C)N(C(=O)CNC(=O)c2cccs2)c2cccnc2)cc1OC (configuration not stated)	-1	4	7	4	-2
COc1ccc(C2CCCN2C(=O)Nc2ccc(C)c(C)c2)cc1OC (configuration not stated)	6	51*	17	24	1
CC1(C)CC(=O)C(=Cc2cn(-c3ccccc3)nc2-c2ccccc2)C(=O)C1	-12	38	-30	-6	7
O=C(NCCC(=O)N1CCCCCCC1)c1ccc(Cl)cc1	1	7	3	-1	11
CN(C)c1ccc(C(=O)/C=C/c2ccccc2)cc1	7	76*	21	10	-3
Cc1cccc(OCc2nc(-c3cccnc3)no2)c1	-12	-4	15	-4	2
CC(C)(C)c1ccc(OCC(=O)NNC(=S)NC(=O)c2ccco2)c(Br)c1	24	1	56*	30	-10
COC(=O)C1=C(C)N(Cc2ccc(C)cc2)C(=O)/C1=C\c1ccc(O)c(OC)c1	36*	7	34	14	-1
CC12CCC(=O)N1C(C(=O)N1CCN(c3cccc(Cl)c3)CC1)CS2 (configuration not stated)	-2	-5	-5	1	-3
CN(C)c1ccc(C=c2c3ccccc3n3c2cc(-c2ccccc2)[n+]3C)cc1	52*	12	62*	nt	nt
CCOc1ccc(C(=O)NC(=S)Nc2ccc(NC(=O)CC)cc2)cc1[N+](=O)[O-]	18	6	56*	22	-1
CC(=NNc1ccc2ccccc2n1)c1ccccc1O	56*	15	nt	nt	nt
Cc1ccccc1-c1cc2nc(NCCc3ccncc3)n(C)c(=O)c2s1	4	17	nt	nt	nt
COc1ccc(C(O)CNc2ccc(C)cc2)cc1 (configuration not stated)	1	66*	15	-16	14
COc1c2ccoc2nc2c(OC)c(OCC(OC(C)=O)C(C)(C)O)ccc12 (configuration not stated)	2	-2	-8	-30	-3
COc1ccccc1CCC(=O)Nc1ccc2c(c1)c(=O)n(C)n2Cc1cccc(C(F)(F)F)c1	3	-2	nt	nt	nt
COc1ccccc1CN(CC(=O)NCc1ccco1)C(=O)CNS(=O)(=O)c1ccccc1	-5	3	61*	8	-4
SMILES	CXCR6 inh	EBI2 antag	CCR6 antagonist	APJ antagonist	APJ agonist
Cc1ccc(NC(=O)Nc2nnc(Cc3ccc([N+](=O)[O-])cc3)s2)cc1	-1	-10	62*	-14	3
O=C(N/N=C/c1cc(Cl)ccc1O)c1ccc(Br)cc1	2	48*	12	nt	nt
COc1cc(/C=N/n2c(-c3ccc4c(c3)NC(=O)CO4)csc2=Nc2cccc(C)c2)ccc1O	13	52*	19	7	-4
CCCCNC(=O)C[C@@H]1C[C@@]2(C(=O)OC)CCCCC=C2N(Cc2cccc3ccccc23)C1=O	3	0	nt	nt	nt
COc1ccc([N+](=O)[O-])cc1NC(=O)c1ccc(Br)s1	3	6	25	25	-2
O=C(Nc1cccc(-c2nnc(-c3ccco3)o2)c1)c1ccccc1	-7	-4	-4	-16	-3
COc1cc(OC)cc(C(=O)c2c(C)c(C#N)c3ccccn23)c1	7	-10	12	-14	-3
